From PubChem
NOD2-RIPK2 inh = NOD2-RIPK2 binding disruptors in cells, primary screen, fluorescence, CHO cells, BLA complementation | 0.38% of 360,000 active | CCF4 ratio | Receptor-interacting serine/threonine-protein kinase 2 (Homo sapiens), O43353 | inhibition, % at 4.98 µM | AID 624267, 2012; in the data active means inhibition above about 21%;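 further: 0% = vehicle only and 100% = reference blocker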
TLR4 MyD88 comp = inhibitors of TLR4-MyD88 association in cells, primary screen, cell-based, HeLa CL3-4, BLA complementation, FRET ratio | AID 861, 2007 | inhibition, % at 8.4 µM | 0.18% of 200,000 active | HeLa CL3-4 TLR4/MyD88 BLA complementation; in the data active means inhibition above about 25%;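 further: 0% = vehicle and 100% = reference inhibitor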
SR-BI HDL uptake = inhibitors of SR-BI mediated HDL lipid uptake, primary screen, ldlA[mSR-BI] cells, fluorescence, single point; ldlA[mSR-BI] CHO cells, DiI-HDL uptake fluorescence, 3 h; inhibition, % at 12.5 µM; 0.96% of 320,000 active;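 active means mean replicate inhibition of at least 70% and a set share of replicates each scoring 70 or more; inconclusive means meets just one of the two criteria; inactive means fails both criteria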;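 further: 0% = median of neutral control wells and 100% = median of positive control wells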
Target sequence (Q61009 whole entry, looked up): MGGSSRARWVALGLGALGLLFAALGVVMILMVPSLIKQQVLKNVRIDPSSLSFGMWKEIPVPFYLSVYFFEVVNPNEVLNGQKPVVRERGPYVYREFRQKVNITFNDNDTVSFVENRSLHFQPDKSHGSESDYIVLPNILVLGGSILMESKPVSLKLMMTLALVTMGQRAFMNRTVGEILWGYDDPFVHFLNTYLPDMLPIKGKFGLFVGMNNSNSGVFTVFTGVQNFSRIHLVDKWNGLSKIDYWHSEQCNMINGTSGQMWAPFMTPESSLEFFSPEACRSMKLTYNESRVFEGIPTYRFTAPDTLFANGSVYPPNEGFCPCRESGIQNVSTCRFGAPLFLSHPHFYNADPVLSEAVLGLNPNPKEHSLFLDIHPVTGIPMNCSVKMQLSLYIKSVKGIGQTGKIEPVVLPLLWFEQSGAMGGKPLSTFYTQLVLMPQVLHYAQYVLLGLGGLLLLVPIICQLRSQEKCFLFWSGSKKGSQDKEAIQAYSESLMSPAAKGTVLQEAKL
Lipid droplet = inhibitors of hepatocyte lipid droplet formation, primary screen, imaging, high-throughput imaging, BODIPY stain; AML12 mouse hepatocytes, oleate lipid droplets; inhibition, % at 6.5 µM; 0.4% of 240,000 active; AID 1656, 2009;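 active means lipid droplet intensity inhibited by at least 50%, with more than 500 cells counted; inconclusive means wells with under 300 cells, treated as cytotoxic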
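Test system: AML12 hepatocytes (mouse); reagent: oleate loading, 100 µM; dosing: one dose, 6.5 µM compound; incubation: overnight exposure; signal: fluorescence imaging, 20x objective, two fields per well; read-out basis: % inhibition of corrected integrated BODIPY droplet signal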
SR-BI DiI-HDL act = activators of SR-BI mediated DiI-HDL uptake, primary screen, ldlA[mSR-BI] CHO cells, DiI fluorescence | 3 h; 100 = double the neutral-control signal | activation, % at 12.5 µM | 0.096% of 320,000 active | AID 504775, 2011;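 active means mean replicate activation of at least 60% and every replicate at or above 60%; inconclusive means mean or all-replicate condition met, but not both; inactive means mean below 60% and not all replicates reaching 60%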;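 further: 0% = median plate neutral-control signal and 100% = twice that signal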
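system = CHO ldlA[mSR-BI] cells, LDL receptor-null, SR-BI overexpressing | medium = Ham's F12 with 0.5% BSA, HEPES 25 mM, pH 7.4 | probe or stimulus = DiI-HDL 10 µg/mL | compound dosing = single-point compound dose | incubation = compound exposure 3 h, 37 °C | technique = DiI fluorescence, bottom read | read-out = cell-associated DiI fluorescence as measure of HDL uptake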
TLR9-MyD88 block = inhibitors of TLR9-MyD88 association in cells, primary screen, cell-based, CHO, BLA complementation, fluorescence; AID 504734, 2011; Toll-like receptor 9 (Homo sapiens) + Myeloid differentiation primary response protein …; 0.21% of 340,000 active; CCF4 FRET ratio; inhibition, % at 4.98 µM;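 active means inhibition above the mean over all tested compounds plus 3 SD, cut at about 21% in these data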;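 further: 0% = DMSO only wells and 100% = clavulanate BLA inhibitor control wells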
NOD2-RIPK2 conf = NOD2-RIPK2 binding disruptors, retest, confirmation, fluorescence, CHO cells, BLA complementation, triplicate; shares compounds with NOD2-RIPK2 inh; CCF4 FRET; inhibition, % at 4.98 µM; 70% of 1,200 active;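 active means mean inhibition across replicates above a set limit taken from the earlier primary screen, cut at about 21% in these data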;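 further: 0% = DMSO-only wells and the high end = clavulanate BLA-blocked wells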
NOD2 BLA counter = hits BLA reporter in NOD2-RIPK2 inhibitor counterscreen; inhibition, % at 4.98 µM; 57% of 1,200 active; shares compounds with NOD2-RIPK2 inh; CHO BLA reporter, CCF4 FRET ratio;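 active means mean inhibition above the low-control mean inhibition plus three low-control SD, cut at about 11% in these data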;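 further: 0% = DMSO only wells and 100% = clavulanate high control wells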
An asterisk follows results filed as active; ? = inconclusive; / = no result shown. Hits are enriched below; roughly 1.6% of the tested compounds scored in any of these assays.

SMILES	NOD2-RIPK2 inh	TLR4 MyD88 comp	SR-BI HDL uptake	Lipid droplet	SR-BI DiI-HDL act	TLR9-MyD88 block	NOD2-RIPK2 conf	NOD2 BLA counter
CS(=O)(=O)c1ccc(S(=O)CC(=O)OCc2ccccc2)c([N+](=O)[O-])c1 (stereo unspecified)	25*	16	-30	-18	30	12	56*	25*
Cc1ccc(S(=O)(=O)Oc2ccccc2/C=N/NC(N)=S)cc1	24*	-9	40	-8	-40	-4	11	0
O=C1/C(=C/c2ccc(O)c(O)c2)Oc2cc(O)ccc21	13	/	0	2	0	13	/	/
O=C(C#Cc1cccc([N+](=O)[O-])c1)c1ccccc1	27*	-1	3	1	-3	7	77*	17*
COc1cc(OC)c(OC)cc1/C=C/C(=O)c1ccc(NS(=O)(=O)c2ccc(C)cc2)cc1	34*	17	32	-2	-32	20	34*	40*
O=C(CSc1nc(C(F)(F)F)cc(=O)[nH]1)Nc1ccc2c(c1)OCCO2	5	/	6	/	-6	1	/	/
CN(C(=O)c1cccc(NC(=O)Cc2ccc(NC(=O)C3CCCN(C(=O)C4CCC4)C3)cc2)c1)C1CCCC1 (stereo unspecified)	5	/	69	/	-69	13	/	/
CC(C)(C)NC(=O)C(C1CC1)n1c(=O)c(-c2cc3ccccc3[nH]2)nc2ccccc21 (stereo unspecified)	42*	/	/	/	/	/	39*	62*
N#Cc1cc(C(=O)Cc2ccccc2)c[nH]1	8	-5	-13	-4	13	0	/	/
O=S(=O)(Nc1ccc(C(O)(C(F)(F)F)C(F)(F)F)cc1)c1ccc(Cl)c2nonc12	29*	/	/	/	/	/	32*	4
CC1C(=O)N2CCCc3cc(NC(=O)CC(C)(C)C)cc1c32 (stereo unspecified)	-12	/	10	4	-10	1	/	/
O=c1ccc2ccccc2c2ccccc12	43*	/	/	/	/	/	41*	-3
CCC(CC)COC(=O)C(C#N)c1nc2ccccc2nc1N1CCN(CC)CC1 (stereo unspecified)	22*	3	26	/	-26	-7	21*	15*
c1ccc(-c2sc3ccccc3c2-c2ccc(OCCN3CCCC3)cc2)cc1	23*	/	15	/	-15	-21	10	-1
COC1=C(OC)C(=O)C(Sc2ccc3ccccc3c2)=CC1=O	25*	/	-29	/	29	20	70*	31*
Cc1ccc2c(c1)=N/C(=N\c1[nH]c(O)c3ccccc13)N=2	29*	/	/	/	/	-3	51*	48*
Brc1ccc(C2=CC(c3ccco3)n3nnnc3N2)cc1 (stereo unspecified)	-7	/	13	10	-13	-5	/	/
CC(OC(=O)CCN1C(=O)C2CC=CCC2C1=O)C(=O)Nc1ccc(F)cc1 (stereo unspecified)	-5	/	5	/	-5	7	/	/
CCCCCOc1ccc(Br)cc1/C(C)=N/NC1=NCCN1	23*	5	36	?	-36	9	22*	-2
CCOc1ccc(C(=O)Nc2cc(NC(=O)c3ccc(OCC)c(Cl)c3)cc(C(=O)O)c2)cc1Cl	5	-12	-11	1	11	-3	/	/
CN1C(=O)c2cccc3c(S(=O)(=O)N(C)C)ccc1c23	22*	/	-8	-6	8	10	11	16*
COc1c(O)c(=O)n2c3ccccc3c3ccnc1c32	26*	/	-19	/	19	18	21	18*
COc1ccc(NC(=O)CCn2c(=O)c3cccn3c3ccccc32)cc1	-11	/	52	-15	-52	-4	/	/
CC(=O)OCCCNc1cc(Sc2nc3ccccc3s2)c2nonc2c1[N+](=O)[O-]	-7	15	-15	-4	15	1	/	/
Cc1c(Cc2ccccc2)c(=O)oc2cc(OC(C)C(=O)NCC3CCC(C(=O)O)CC3)c(Cl)cc12 (stereo unspecified)	18	/	3	/	-3	-15	/	/
SMILES	NOD2-RIPK2 inh	TLR4 MyD88 comp	SR-BI HDL uptake	Lipid droplet	SR-BI DiI-HDL act	TLR9-MyD88 block	NOD2-RIPK2 conf	NOD2 BLA counter
COC(=O)c1ccc2c(c1)C(C)(C)C(/C=C/c1ccc(O)cc1)=[N+]2C	26*	-5	?	119*	-71	16	71*	-5
CCOc1ccc(/C=C(\C#N)C(=O)c2c(C)[nH]c3ccccc23)cc1OC	22*	-17	49	-23	-49	-8	2	-6
COC(=O)C1=C(C)OC(N)=C(C#N)C1c1cc(OC)c(OCC(N)=O)cc1Cl (stereo unspecified)	3	-58	-23	/	23	0	/	/
CCOC(=O)C1CCN(Cc2cc(Cl)c3ccccc3c2O)CC1	28*	/	2	-25	-2	4	4	5
COc1cc2c3c(c1)/C(=C1/SC(NC(C)=O)=NC1=O)C(=O)N3C(C)(C)C=C2C	9	15	20	26	-20	-2	/	/
CCCC(=O)N1CCC1(C)C(=O)Nc1scc(C)c1C#N (stereo unspecified)	-1	/	/	/	/	/	/	/
COc1ccc(-c2noc(-c3cc4ccccc4oc3=O)n2)cc1	/	1	/	/	/	/	/	/
Cc1cccc(CS(=O)(=O)c2ncc(Cl)c(C(=O)NCc3ccc4c(c3)OCO4)n2)c1	39*	/	-2	16	2	0	42*	10
Cc1cc(Nc2nc3ccccc3[nH]c2=O)n(-c2ccccc2)n1	5	-9	16	/	-16	-5	/	/
CCOc1ccc(NC(=O)c2ccc3c(c2)N(C)CCS3)cc1	-13	/	/	/	/	-3	/	/
C[C@H](NC(=O)[C@@H]1CCCN1C(=O)[C@@H]1CCCN1)c1ccccc1	1	/	/	/	/	/	/	/
C[C@@H]1CN([C@@H](C)CO)C(=O)c2cccc(NC(=O)Nc3ccc4c(c3)OCO4)c2O[C@H]1CN(C)S(=O)(=O)c1cn(C)cn1	-8	/	-2	/	2	11	/	/
CCOc1ccc(NC(=O)CN2CCN(CC(=O)Nc3cccc(F)c3)CC2)cc1	-2	4	50	-10	-50	-1	/	/
CCOc1ccc(CNC(=O)CCc2cn(C)c3ccccc23)cc1OC	37*	1	-20	31	20	9	-2	-1
O=C(COC(=O)COc1ccccc1)Nc1cccnc1Cl	1	/	-15	/	15	6	/	/
COc1ccc(C2/C=C\CN(CC(C)C)CC(=O)N2Cc2cccc(F)c2)cc1 (stereo unspecified)	5	/	-1	/	1	-3	/	/
